Results published in ChEMBL document CHEMBL1147950, “Polyphenols based on isoflavones as inhibitors of Helicobacter pylori urease” (Bioorg Med Chem, 2007).
Several values for one entry are separate records, joined by “and”; a condition that tells them apart may be missing. Identical values can stand only once.

Assays:
[1] = molecular target: Urease subunit alpha/Urease subunit beta (Helicobacter pylori (strain ATCC 700392 / 26695) (Campylobacterpylori)) (UniProt P69996+P14916); assay: Inhibition of Helicobacter pylori ATCC 43504 urease at 400 ug/mL after 3 hrs pre-incubation
Chain of Urease subunit alpha/Urease subunit beta (Helicobacter pylori (strain ATCC 700392 / 26695) (Campylobacterpylori)) (P14916 whole entry, looked up): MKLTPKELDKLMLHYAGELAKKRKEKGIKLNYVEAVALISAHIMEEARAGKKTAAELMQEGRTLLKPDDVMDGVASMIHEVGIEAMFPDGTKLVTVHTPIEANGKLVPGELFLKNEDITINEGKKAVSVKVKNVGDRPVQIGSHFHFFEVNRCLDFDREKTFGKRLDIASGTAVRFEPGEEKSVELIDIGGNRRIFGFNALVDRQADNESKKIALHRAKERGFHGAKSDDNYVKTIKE
Chain of Urease subunit alpha/Urease subunit beta (Helicobacter pylori (strain ATCC 700392 / 26695) (Campylobacterpylori)) (P69996 whole entry, looked up): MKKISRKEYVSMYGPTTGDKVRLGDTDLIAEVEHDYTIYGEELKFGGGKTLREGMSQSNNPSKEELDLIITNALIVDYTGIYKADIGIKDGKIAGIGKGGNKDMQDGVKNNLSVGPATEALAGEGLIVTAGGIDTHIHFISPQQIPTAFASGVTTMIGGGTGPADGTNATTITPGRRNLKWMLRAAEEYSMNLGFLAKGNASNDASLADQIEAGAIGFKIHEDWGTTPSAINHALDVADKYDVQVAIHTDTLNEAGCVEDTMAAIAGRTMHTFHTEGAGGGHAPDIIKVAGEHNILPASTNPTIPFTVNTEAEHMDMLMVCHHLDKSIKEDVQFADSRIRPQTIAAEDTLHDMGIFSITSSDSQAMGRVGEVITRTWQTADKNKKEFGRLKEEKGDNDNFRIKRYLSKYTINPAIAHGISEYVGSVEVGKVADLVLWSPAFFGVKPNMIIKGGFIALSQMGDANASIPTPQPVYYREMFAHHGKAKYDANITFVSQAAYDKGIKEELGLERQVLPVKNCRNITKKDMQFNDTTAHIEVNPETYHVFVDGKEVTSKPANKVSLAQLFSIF
Outline: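 Urease from H. pylori ATCC 43504 cultured 24 h at 37 °C in brucella broth with 10% heat-inactivated horse serum, microaerobic (5% O2, 10% CO2, 85% N2). 4 U enzyme preincubated with test compound 3 h at room temperature. Activity read as ammonia production by the indophenol method; percent inhibition recorded.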

[2] = molecular target: T1, Urease subunit alpha/Urease subunit beta (Helicobacter pylori (strain ATCC 700392 / 26695) (Campylobacterpylori), UniProt P69996); assay: Inhibition of Helicobacter pylori ATCC 43504 urease after 3 hrs pre-incubation
T1 sequence (P69996 whole entry): as the sequence (P69996 whole entry, looked up) above
T1 sequence (P14916 whole entry, further chain): as the sequence (P14916 whole entry, looked up) above
Outline: (§1)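 Urease source: H. pylori ATCC 43504 grown 24 h at 37 °C, microaerobic (5% O2, 10% CO2, 85% N2), in brucella broth with 10% heat-inactivated horse serum. Enzyme (4 U) preincubated with test compound 3 h at room temperature. Ammonia production read by the indophenol method. IC50 values from triplicate measurements, reported as mean ± SD.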

[3] = molecular target: T1, Urease subunit alpha/Urease subunit beta; assay: Inhibition of Helicobacter pylori ATCC 43504 urease in presence of 0.4 mM 2-mercaptoethanol after 3 hrs pre-incubation; outline: as §1
[4] = molecular target: T1, Urease subunit alpha/Urease subunit beta; assay: Inhibition of Helicobacter pylori ATCC 43504 urease in presence of 0.4 mM dithiothreitol after 3 hrs pre-incubation; outline: as §1

Row | inhibition [1] | SMILES | IC50 [2] [µM] | IC50 [3] [µM] | IC50 [4] [µM]
1 | 17% | COc1c(O)cc(O)c(C(=O)Cc2ccc(O)cc2)c1O |  |  | 
2 | 42% | COc1ccc(CC(O)c2ccc(OC)c(OC)c2O)cc1 (configuration not stated) |  |  | 
3 |  | CC(=O)NO [ACETOHYDROXAMIC ACID] | 17 | 19 | 18
4 | 51% | O=C(Cc1ccc(O)cc1)c1ccc(O)c(O)c1O |  |  | 
5 | 16% | O=C(Cc1ccc(O)cc1)c1ccc(O)cc1O |  |  | 
6 | 41% | CC(=O)c1ccc(O)c(O)c1 |  |  | 
7 | 14% | CC(=O)c1ccc(O)cc1O |  |  | 
8 | 39% | O=C(Cc1ccc(O)cc1)c1ccc(O)c(O)c1 |  |  | 
9 | 44% | COc1ccc(CC(=O)c2ccc(O)c(O)c2O)cc1 |  |  | 
10 | 23% and 36% | COc1c(O)cc(O)c2c(=O)c(-c3ccc(O)cc3)coc12 |  |  | 
11 | 38% | CC(=O)c1ccc(O)c(O)c1O |  |  | 
12 | 14% | COc1ccc(CC(=O)c2ccc(O)cc2O)cc1 |  |  | 

Row | SMILES | inhibition [1] | IC50 [2] [µM] | IC50 [3] [µM] | IC50 [4] [µM]
13 | Oc1ccc(CCc2ccc(O)c(O)c2O)cc1 | 94.5% | 30 | 71 | 53
14 | O=c1c(-c2ccc(O)cc2)coc2c(O)c(O)ccc12 | 81.7% | 140 | > 1480 | > 1480
